Results reported in ChEMBL document CHEMBL3588772, “Synthesis, anti-mycobacterial activity and DNA sequence-selectivity of a library of biaryl-motifs containing polyamides” (Bioorg Med Chem, 2015).
Values after ≈ are worked out from the molar mass of the structure shown.

The molecules below were run on Mycobacterium tuberculosis (assay: Antimycobacterial activity against Mycobacterium bovis BCG after 7 days). Conditions: variant bovis BCG, 168 h.
Assay type: functional
Method in brief: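 HT-SPOTi agar growth inhibition in 96-well format. Serially diluted DMSO solutions were mixed into Middlebrook 7H10 agar (kept at 55 °C) with 0.05% glycerol and 10% OADC. Controls were DMSO-only wells and isoniazid. Each well received 2×10³ CFU of culture (pre-grown rolling at 2 rpm or standing, 37 °C). Plates ran 7 days at 37 °C. MIC = lowest concentration with no visible growth.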
For `Cn1cc(NC(=O)c2cc(NC(=O)c3cc(NC=O)cn3C)cn2C)cc1C(=O)NCCC(=N)N` [STALLIMYCIN], the MIC was 1.95 µg/mL (≈ 4.05 µM). With `Cc1nc(-c2ccsc2)sc1C(=O)Nc1cc(C(=O)Nc2cc(C(=O)NCCCN(C)C)n(C)c2)n(C)c1` the MIC was 125 µg/mL (≈ 226 µM). For `Cc1nc(-c2cnn(C)c2)sc1C(=O)Nc1cc(C(=O)Nc2cc(C(=O)NCCCN(C)C)n(C)c2)n(C)c1`, the MIC was 62.5 µg/mL (≈ 113 µM). For `CC(=O)Nc1cccc(-c2ccc(C(=O)Nc3cc(C(=O)Nc4cc(C(=O)NCCCN(C)C)n(C)c4)n(C)c3)o2)c1`, the MIC was 125 µg/mL (≈ 218 µM). For `CC(=O)Nc1ccc(-c2ccc(C(=O)Nc3cc(C(=O)Nc4cc(C(=O)NCCCN(C)C)n(C)c4)n(C)c3)o2)cc1`, the MIC was 125 µg/mL (≈ 218 µM). `NNC(=O)c1ccncc1` [ISONIAZID] was tested, and the MIC was 0.05 µg/mL (≈ 0.365 µM). For `CC(=O)Nc1ccc(-c2csc(C(=O)Nc3cc(C(=O)Nc4cc(C(=O)NCCCN(C)C)n(C)c4)n(C)c3)c2)cc1`, the MIC was 125 µg/mL (≈ 212 µM). Molecule `CO[C@H]1/C=C/O[C@@]2(C)Oc3c(C)c(O)c4c(O)c(c(/C=N/N5CCN(C)CC5)c(O)c4c3C2=O)NC(=O)/C(C)=C\C=C\[C@H](C)[C@H](O)[C@@H](C)[C@@H](O)[C@@H](C)[C@H](OC(C)=O)[C@@H]1C` [RIFAMPIN] has an MIC of 0.05 µg/mL (≈ 0.0608 µM). `CC(=O)Nc1ccc(-c2cc(C(=O)Nc3cc(C(=O)Nc4cc(C(=O)NCCCN(C)C)n(C)c4)n(C)c3)n(C)c2)cc1` showed an MIC of 125 µg/mL (≈ 213 µM).
